Experiments:
[1] = tested on: EBV-positive nasopharyngeal cell line; assay: EBV-positive nasopharyngeal colony count obtained from the examination of uniform plate surface areas after a dose of 0.4 ug/mL from experiment B; assay type: functional, human gammaherpesvirus 4
Outline: (§1)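 Modified clonogenic assay in D98/HR1 cells from 3-4-day-old monolayer cultures. Drug diluted into warm McCoy's 5A medium; quinones first dissolved in dichloromethane, then diluted in 95% ethanol. Cells at 4.0 × 10^5/mL exposed for 1 h at 37 °C, washed twice, then plated in 0.3% agar CMRL 1066 medium over a 0.5% agar base, 6.7 × 10^4 cells/plate. Survival is expressed relative to control.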

[2] = tested on: EBV-positive nasopharyngeal cell line; assay: EBV-positive nasopharyngeal colony count obtained from the examination of uniform plate surface areas after a dose of 0.004 ug/mL from experiment B; assay type: functional, human gammaherpesvirus 4; outline: as §1
[3] = tested on: EBV-positive nasopharyngeal cell line; assay: EBV-positive nasopharyngeal colony count obtained from the examination of uniform plate surface areas after a dose of 0.04 ug/mL from experiment A; assay type: functional, human gammaherpesvirus 4; outline: as §1
[4] = tested on: EBV-positive nasopharyngeal cell line; assay: EBV-positive nasopharyngeal colony count obtained from the examination of uniform plate surface areas after a dose of 0.04 ug/mL from experiment B; assay type: functional, human gammaherpesvirus 4; outline: as §1
[5] = tested on: EBV-positive nasopharyngeal cell line; assay: Percent colony reduction in cell growth in EBV-positive nasopharyngeal cell lines after administration of 0.004 ug/mL dose from experiment B; assay type: functional, human gammaherpesvirus 4
Outline: (§2)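 D98/HR1 cells from 3-4-day monolayer cultures, suspended at 4.0×10^5/mL and exposed to drug for 1 h at 37 °C. Quinones dissolved in dichloromethane, diluted in 95% ethanol, then in warm McCoy's 5A. Cells washed twice, plated in agar over an agar base at 6.7×10^4 cells/plate. Colony survival expressed relative to control, as percent reduction.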

[6] = tested on: EBV-positive nasopharyngeal cell line; assay: Percent colony reduction in cell growth in EBV-positive nasopharyngeal cell lines after administration of 0.04 ug/mL dose from experiment A; assay type: functional, human gammaherpesvirus 4; outline: as §2
[7] = tested on: EBV-positive nasopharyngeal cell line; assay: Percent colony reduction in cell growth in EBV-positive nasopharyngeal cell lines after administration of 0.04 ug/mL dose from experiment B; assay type: functional, human gammaherpesvirus 4; outline: as §2
[8] = tested on: EBV-positive nasopharyngeal cell line; assay: Percent colony reduction in cell growth in EBV-positive nasopharyngeal cell lines after administration of 0.4 ug/mL dose from experiment B; assay type: functional, human gammaherpesvirus 4; outline: as §2
[9] = tested on: EBV-positive nasopharyngeal cell line; assay: EBV-positive nasopharyngeal colony count obtained from the examination of uniform plate surface areas after a dose of 1.34 ug/mL from Experiment B; assay type: functional, human gammaherpesvirus 4; outline: as §1
[10] = tested on: EBV-positive nasopharyngeal cell line; assay: EBV-positive nasopharyngeal colony count obtained from the examination of uniform plate surface areas after a dose of 2.68 ug/mL from Experiment B in mice; assay type: functional, human gammaherpesvirus 4
[11] = tested on: EBV-positive nasopharyngeal cell line; assay: EBV-positive nasopharyngeal colony count obtained from the examination of uniform plate surface areas after a dose of 0.67 ug/mL from Experiment B; assay type: functional, human gammaherpesvirus 4; outline: as §1
[12] = tested on: EBV-positive nasopharyngeal cell line; assay: EBV-positive nasopharyngeal colony count obtained from the examination of uniform plate surface areas after a dose of 0.067 ug/mL from Experiment B; assay type: functional, human gammaherpesvirus 4; outline: as §1
Mus musculus [13] = assay: Base line measurement at a sample size of 4 after first week of 20 mg/kg dose administration in mice; assay type: functional
Outline: (§3)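 Nude mice pretreated with 0.5 mL rabbit anti-mouse thymocyte serum s.c., inoculated s.c. 7 days later with 1×10^7 D98/HR1 cells in PBS, and given a second serum dose two weeks later. Dosing started at tumors ~2-3 mm diameter, daily for 14 days, then 2 weeks off. Dose per kg from daily individual weights; Klucel vehicle. Group mean tumor volume (mm3) adjusted by analysis of covariance for base line.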

Mus musculus [14] = assay: Base line measurement at a sample size of 4 after fourth week of 20 mg/kg dose administration in mice; assay type: functional; outline: as §3
Mus musculus [15] = assay: Base line measurement at a sample size of 4 after second week of 20 mg/kg dose administration in mice; assay type: functional; outline: as §3
Mus musculus [16] = assay: Base line measurement at a sample size of 5 after first week of 5 mg/kg dose administration in mice; assay type: functional; outline: as §3
Mus musculus [17] = assay: Base line measurement at a sample size of 5 after fourth week of 5 mg/kg dose administration in mice; assay type: functional; outline: as §3
Mus musculus [18] = assay: Base line measurement at a sample size of 5 after second week of 5 mg/kg dose administration in mice; assay type: functional; outline: as §3
[19] = tested on: EBV-positive nasopharyngeal cell line; assay: Percent colony reduction in cell growth in EBV-positive nasopharyngeal cell lines after in vitro exposure at 1.34 ug/mL
[20] = tested on: EBV-positive nasopharyngeal cell line; assay: Percent colony reduction in cell growth in EBV-positive nasopharyngeal cell lines after administration of 0.067 ug/mL dose
[21] = tested on: EBV-positive nasopharyngeal cell line; assay: EBV-positive nasopharyngeal colony count obtained from the examination of uniform plate surface areas after a dose of 10 ug/mL; assay type: functional, cell-based; conditions: human gammaherpesvirus 4; outline: as §1
[22] = tested on: EBV-positive nasopharyngeal cell line; assay: Percent colony reduction in cell growth in EBV-positive nasopharyngeal cell lines after administration of 10 ug/mL dose; assay type: functional, cell-based; conditions: human gammaherpesvirus 4; outline: as §2
[23] = tested on: EBV-positive nasopharyngeal cell line; assay: EBV-positive nasopharyngeal colony count obtained from the examination of uniform plate surface areas after a dose of 0.2 ug/mL; assay type: functional; outline: as §1
[24] = tested on: EBV-positive nasopharyngeal cell line; assay: Percent colony reduction in cell growth in EBV-positive nasopharyngeal cell lines after administration of 0.2 ug/mL dose; assay type: functional; outline: as §2
[25] = tested on: EBV-positive nasopharyngeal cell line; assay: Percent colony reduction in cell growth in EBV-positive nasopharyngeal cell lines (D98/HR1) after administration of 3.0 ug/mL dose; assay type: functional, human gammaherpesvirus 4; outline: as §2
[26] = tested on: EBV-positive nasopharyngeal cell line; assay: EBV-positive nasopharyngeal cells (D98/HR1) survived at concentration of 3.0 ug/mL of compound; assay type: functional, human gammaherpesvirus 4; outline: as §1
[27] = tested on: EBV-positive nasopharyngeal cell line; assay: EBV-positive nasopharyngeal colony count obtained from the examination of uniform plate surface areas after a dose of 1.34 ug/mL; assay type: functional, human gammaherpesvirus 4; outline: as §1
[28] = tested on: EBV-positive nasopharyngeal cell line; assay: EBV-positive nasopharyngeal colony count obtained from the examination of uniform plate surface areas after a dose of 2.68 ug/mL; assay type: functional, human gammaherpesvirus 4; outline: as §1
[29] = tested on: EBV-positive nasopharyngeal cell line; assay: EBV-positive nasopharyngeal colony count obtained from the examination of uniform plate surface areas after a dose of 0.67 ug/mL; assay type: functional, human gammaherpesvirus 4; outline: as §1
[30] = tested on: EBV-positive nasopharyngeal cell line; assay: Percent colony reduction in cell growth in EBV-positive nasopharyngeal cell lines after administration of 1.34 ug/mL dose; assay type: functional, human gammaherpesvirus 4; outline: as §2
[31] = tested on: EBV-positive nasopharyngeal cell line; assay: Percent colony reduction in cell growth in EBV-positive nasopharyngeal cell lines after administration of 6.28 ug/mL dose; assay type: functional, human gammaherpesvirus 4; conditions: in the assay text read “2.68 ug/mL” for “6.28 ug/mL”; outline: as §2
[32] = tested on: EBV-positive nasopharyngeal cell line; assay: Percent colony reduction in cell growth in EBV-positive nasopharyngeal cell lines after administration of 0.67 ug/mL dose; assay type: functional, human gammaherpesvirus 4; outline: as §2
Mus musculus [33] = assay: Base line measurement at a sample size of 3 after first week of 20 mg/kg dose administration; assay type: functional; outline: as §3
Mus musculus [34] = assay: Base line measurement at a sample size of 3 after fourth week of 20 mg/kg dose administration; assay type: functional; outline: as §3
Mus musculus [35] = assay: Base line measurement at a sample size of 3 after second week of 20 mg/kg dose administration; assay type: functional; outline: as §3
Mus musculus [36] = assay: Base line measurement at a sample size of 5 after first week of 5 mg/kg dose administration; assay type: functional; outline: as §3
Mus musculus [37] = assay: Base line measurement at a sample size of 5 after fourth week of 5 mg/kg dose administration; assay type: functional; outline: as §3
Mus musculus [38] = assay: Base line measurement at a sample size of 5 after second week of 5 mg/kg dose administration; assay type: functional; outline: as §3
[39] = tested on: EBV-positive nasopharyngeal cell line; assay: EBV-positive nasopharyngeal colony count obtained from the examination of uniform plate surface areas after a dose of 0.1 ug/mL; assay type: functional, human gammaherpesvirus 4; outline: as §1
[40] = tested on: EBV-positive nasopharyngeal cell line; assay: Percent colony reduction in cell growth in EBV-positive nasopharyngeal cell lines (D98/HR1) after administration of 0.3 ug/mL dose; assay type: functional, human gammaherpesvirus 4; outline: as §2
[41] = tested on: EBV-positive nasopharyngeal cell line; assay: Percent colony reduction in cell growth in EBV-positive nasopharyngeal cell lines (D98/HR1) after administration of 100 ug/mL dose; assay type: functional, human gammaherpesvirus 4; outline: as §2
[42] = tested on: EBV-positive nasopharyngeal cell line; assay: EBV-positive nasopharyngeal cells (D98/HR1) survived at concentration of 0.3 ug/mL of compound; assay type: functional, human gammaherpesvirus 4; outline: as §1
[43] = tested on: EBV-positive nasopharyngeal cell line; assay: EBV-positive nasopharyngeal cells (D98/HR1) survived at concentration of 100 ug/mL of compound; assay type: functional, human gammaherpesvirus 4; outline: as §1
[44] = tested on: EBV-positive nasopharyngeal cell line; assay: EBV-positive nasopharyngeal colony count obtained from the examination of uniform plate surface areas after a dose of 6.0 ug/mL; assay type: functional, human gammaherpesvirus 4; outline: as §1
[45] = tested on: EBV-positive nasopharyngeal cell line; assay: Percent colony reduction in cell growth in EBV-positive nasopharyngeal cell lines after administration of 6.0 ug/mL dose; assay type: functional, human gammaherpesvirus 4; outline: as §2

## COc1cccc2c1C(=O)c1c(O)c3c(c(O)c1C2=O)C[C@@](O)(C(=O)CO)C[C@@H]3O[C@H]1C[C@H](N)[C@H](O)[C@H](C)O1 [DOXORUBICIN]
[1]
  Survival: <0.1
[2]
  Survival: 0.69
[3]
  Survival: 0.37
[4]
  Survival: 0.18
[5]
  Reduction: 31%
[6]
  Reduction: 63%
[7]
  Reduction: 82%
[8]
  Reduction: >99%

## CC(=O)OCC1=CC(=O)C=C(CCC2=CC(=O)C=C(COC(C)=O)C2=O)C1=O
[9]
  Survival: 1.19
[10]
  Survival: 1.35
[11]
  Survival: 1.34
[12]
  Survival: 0.7
Mus musculus [13]
  Baseline: 34.53
Mus musculus [14]
  Baseline: 360.23
Mus musculus [15]
  Baseline: 94.83
Mus musculus [16]
  Baseline: 69.66
Mus musculus [17]
  Baseline: 358.79
Mus musculus [18]
  Baseline: 162.76
[19]
  Reduction: -19%
[20]
  Reduction: 30%

## CISPLATIN
[21]
  Survival: 0.03
[22]
  Reduction: 97%
[23]; human gammaherpesvirus 4
  Survival: 0.4
[24]; human gammaherpesvirus 4
  Reduction: 60%

## COc1cc([C@@H]2c3cc4c(cc3[C@@H](O[C@@H]3O[C@@H]5CO[C@@H](C)O[C@H]5[C@H](O)[C@H]3O)[C@H]3COC(=O)[C@H]23)OCO4)cc(OC)c1O [ETOPOSIDE]
[25]
  Reduction: 70%
[26]
  Survival: 0.3

## O=C1C=C(CBr)C(=O)C(CCC2=CC(=O)C=C(CBr)C2=O)=C1
[27]
  Survival: 0.77
[28]
  Survival: 0.91
[29]
  Survival: 0.81
[30]
  Reduction: 23%
[31]
  Reduction: 9%
[23]
  Survival: 1
[24]
  Reduction: 0%
[32]
  Reduction: 19%
Mus musculus [33]
  Baseline: 12.54
Mus musculus [34]
  Baseline: 29.69
Mus musculus [35]
  Baseline: 17.52
Mus musculus [36]
  Baseline: 22.32
Mus musculus [37]
  Baseline: 137.03
Mus musculus [38]
  Baseline: 43.2

## O=C1c2c(O)ccc(O)c2C(=O)c2c(NCCNCCO)ccc(NCCNCCO)c21 [MITOXANTRONE]
[39]
  Survival: 0.33

## CN(Cc1cnc2nc(N)nc(N)c2n1)c1ccc(C(=O)N[C@@H](CCC(=O)O)C(=O)O)cc1 [METHOTREXATE]
[40]
  Reduction: 60%
[41]
  Reduction: >99%
[42]
  Survival: 0.4
[43]
  Survival: <0.01

## CC[C@]1(O)C[C@@H]2CN(CCc3c([nH]c4ccccc34)[C@@](C(=O)OC)(c3cc4c(cc3OC)N(C)[C@H]3[C@@](O)(C(=O)OC)[C@H](OC(C)=O)[C@]5(CC)C=CCN6CC[C@]43[C@@H]65)C2)C1 [VINBLASTINE]
[44]
  Survival: <0.01
[45]
  Reduction: >99%

From ChEMBL document CHEMBL1122406, “Bis(bioreductive) alkylating agents: synthesis and biological activity in a nude mouse human carcinoma model” (1983)
